Data published in ChEMBL document CHEMBL1240409, “Design, synthesis and evaluation of (E)-alpha-benzylthio chalcones as novel inhibitors of BCR-ABL kinase” (Bioorg Med Chem, 2010).

Key:
K562 = assay: Growth inhibition of human K562 cells expressing p210Bcr/Abl after 96 hrs by trypan blue exclusion assay; assay type: functional, cell-based; settings: K562, 96 h
How it was run: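 K562 cells were kept in RPMI with 10% FBS and penicillin–streptomycin at 37 °C under 5% CO2. Cells were seeded at 1 × 10^5 cells/mL with a range of compound concentrations, using DMSO as the negative control. After 96 h, viability was counted by Trypan blue exclusion and expressed as percent of DMSO control to derive GI50.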

DU-145 = assay: Growth inhibition of human DU145 cells after 96 hrs by trypan blue exclusion assay; assay type: functional; settings: DU-145, 96 h

`Cc1ccsc1/C=C(/SCc1ccc(Cl)cc1)C(=O)c1ccc([N+](=O)[O-])cc1` showed a GI50 (K562) of over 100 µM and a GI50 (DU-145) of over 100 µM.
`COc1ccc(/C=C(/SCc2ccc(F)cc2)C(=O)c2ccc(Br)cc2)cc1` gave a GI50 (K562) of 1 µM and a GI50 (DU-145) of 50 µM.
Compound `O=C(/C(=C\c1ccc(Br)cc1)Sc1ccc(Br)cc1)c1ccc(Br)cc1` has a GI50 (K562) of 2.5 µM and a GI50 (DU-145) of 1 µM.
`Cc1ccc(S(=O)(=O)/C(=C/c2c(O)cc(O)cc2O)C(=O)c2ccc(Br)cc2)cc1` was tested, and the GI50 (K562) was over 100 µM and the GI50 (DU-145) was over 100 µM.
`O=C(/C(=C\c1ccc(O)c([N+](=O)[O-])c1)SCc1ccc(Cl)cc1)c1ccc(Cl)cc1` was tested, and the GI50 (K562) was 10 µM and the GI50 (DU-145) was 10 µM.
With `Cc1ccc(S/C(=C/c2ccc(O)c([N+](=O)[O-])c2)C(=O)c2ccc(Cl)cc2)cc1` the GI50 (K562) was 25 µM and the GI50 (DU-145) was 10 µM.
`COc1ccc(/C=C(/Sc2ccc(Br)cc2)C(=O)c2ccc(Br)cc2)cc1` gave a GI50 (K562) of 1 µM and a GI50 (DU-145) of 25 µM.
With `COc1ccc(/C=C(\C(=O)c2ccc(Br)cc2)S(=O)(=O)c2ccc(Br)cc2)c(F)c1` the GI50 (K562) was 1 µM and the GI50 (DU-145) was 10 µM.
With `Cc1ccc(S/C(=C/c2ccc(N(C)C)cc2)C(=O)c2ccc(Cl)cc2)cc1` the GI50 (K562) was over 100 µM and the GI50 (DU-145) was over 100 µM.
`Cc1ccc(S(=O)(=O)/C(=C/c2ccc(N(C)C)cc2)C(=O)c2ccc(Br)cc2)cc1` gave a GI50 (K562) of over 100 µM and a GI50 (DU-145) of 50 µM.
In the case of `COc1ccc(/C=C(/Sc2ccc(C)cc2)C(=O)c2ccc(Cl)cc2)cc1`, the GI50 (K562) is reported as 1 µM and the GI50 (DU-145) is reported as 1 µM.
`O=C(O)c1cc(/C=C(\C(=O)c2c(F)c(F)c(F)c(F)c2F)S(=O)(=O)c2ccc(Br)cc2)ccc1O` showed a GI50 (K562) of over 100 µM and a GI50 (DU-145) of over 100 µM.
`O=C(/C(=C\c1ccc(O)cc1O)Sc1ccc(Br)cc1)c1ccc(Cl)cc1` showed a GI50 (K562) of 25 µM and a GI50 (DU-145) of 50 µM.
Work on `COc1ccc(/C=C(\C(=O)c2ccc(Br)cc2)S(=O)(=O)c2ccc(Br)cc2)c(OC)c1` yielded a GI50 (K562) of 8 µM and a GI50 (DU-145) of 8 µM.
With `O=C(/C(=C\c1ccc(Br)cc1)SCc1ccc(Cl)cc1)c1ccc(Br)cc1` the GI50 (K562) was 1 µM and the GI50 (DU-145) was 1 µM.
With `Cc1cc(C)cc(/C=C(\C(=O)c2ccc(Cl)cc2)S(=O)(=O)Cc2ccc(Cl)cc2)c1` the GI50 (K562) was 1 µM and the GI50 (DU-145) was 1 µM.
In the case of `O=C(/C(=C\c1cc(I)c(O)c(I)c1)SCc1ccc(Br)cc1)c1ccc(Br)cc1`, the GI50 (K562) is reported as 1 µM and the GI50 (DU-145) is reported as 1 µM.
`O=C(C(=Cc1ccc(I)cc1)S(=O)(=O)Cc1ccc(I)cc1)c1ccc(I)cc1` was tested, and the GI50 (K562) was over 50 µM and the GI50 (DU-145) was 50 µM.
Compound `Cc1ccc(CS/C(=C/c2ccc(N(C)C)cc2)C(=O)c2ccc(Cl)cc2)cc1` has a GI50 (K562) of 15 µM and a GI50 (DU-145) of over 100 µM.
Work on `O=C(/C(=C\c1ccc(F)cc1C(F)(F)F)SCc1ccc(F)cc1)c1ccc(Br)cc1` yielded a GI50 (K562) of 10 µM and a GI50 (DU-145) of 10 µM.
`O=C(/C(=C\c1ccc(Br)cc1)S(=O)(=O)c1ccccc1Br)c1ccc(Br)cc1` was tested, and the GI50 (K562) was 1 µM and the GI50 (DU-145) was 1 µM.
`O=C(/C(=C\c1c(O)cc(O)cc1O)SCc1ccc(Cl)cc1Cl)c1ccc(Cl)cc1` was tested, and the GI50 (K562) was over 100 µM and the GI50 (DU-145) was 25 µM.
With `O=C(/C(=C\c1ccc(F)cc1)S(=O)(=O)c1ccc(Br)cc1)c1ccc(Br)cc1` the GI50 (K562) was 10 µM and the GI50 (DU-145) was 4 µM.
In the case of `O=C(/C(=C\c1ccc(O)c([N+](=O)[O-])c1)Sc1ccccc1Br)c1ccc(Cl)cc1`, the GI50 (K562) is reported as 10 µM and the GI50 (DU-145) is reported as 25 µM.
With `O=C(/C(=C\c1c[nH]c2ccc(Br)cc12)SCc1ccc(Cl)cc1Cl)c1ccc(Cl)cc1` the GI50 (K562) was 1 µM and the GI50 (DU-145) was 10 µM.
Work on `O=C(/C(=C\c1ccc(F)cc1F)Sc1ccc(Br)cc1)c1ccc(Br)cc1` yielded a GI50 (K562) of 1 µM and a GI50 (DU-145) of 1 µM.
For `O=C(/C(=C\c1ccc([N+](=O)[O-])c(O)c1)SCc1ccc(Br)cc1)c1c(F)c(F)c(F)c(F)c1F`, the GI50 (K562) was 1 µM and the GI50 (DU-145) was 10 µM.
Compound `O=C(/C(=C\c1ccc(O)cc1O)Sc1ccccc1Br)c1ccc(Cl)cc1` has a GI50 (K562) of 50 µM and a GI50 (DU-145) of 50 µM.
In the case of `Cc1ccc(CS/C(=C/c2ccccc2OCc2ccccc2)C(=O)c2ccc(Cl)cc2)cc1`, the GI50 (K562) is reported as 1 µM and the GI50 (DU-145) is reported as 1 µM.
`COc1ccccc1/C=C(\C(=O)c1ccc(Br)cc1)S(=O)(=O)Cc1ccc(F)cc1` showed a GI50 (K562) of 25 µM and a GI50 (DU-145) of 25 µM.
Work on `Cc1ccsc1/C=C(/SCc1ccc(Cl)cc1)C(=O)c1ccc(Cl)cc1` yielded a GI50 (K562) of 50 µM and a GI50 (DU-145) of 50 µM.
`COc1ccccc1/C=C(/SCc1ccc(Cl)cc1)C(=O)c1ccc(Cl)cc1` showed a GI50 (K562) of 1 µM and a GI50 (DU-145) of 1 µM.
`Cc1ccc(S/C(=C/c2ccc[nH]2)C(=O)c2ccc(Cl)cc2)cc1` showed a GI50 (K562) of 10 µM and a GI50 (DU-145) of 10 µM.
With `O=C(/C(=C\c1ccc(Br)c([N+](=O)[O-])c1)S(=O)(=O)c1ccc(Br)cc1)c1ccc(Br)cc1` the GI50 (K562) was 10 µM and the GI50 (DU-145) was 10 µM.
In the case of `O=C(/C(=C\c1ccc(O)cc1O)S(=O)(=O)c1ccccc1Br)c1ccc(Br)cc1`, the GI50 (K562) is reported as 50 µM and the GI50 (DU-145) is reported as over 100 µM.
In the case of `CCOc1cc(/C=C(\C(=O)c2ccc(Cl)cc2)S(=O)(=O)Cc2ccc(Cl)cc2)ccc1O`, the GI50 (K562) is reported as 10 µM and the GI50 (DU-145) is reported as 10 µM.
With `O=C(C(=Cc1ccc(Br)cc1)S(=O)(=O)Cc1ccc(I)cc1)c1ccc(I)cc1` the GI50 (K562) was 20 µM and the GI50 (DU-145) was 20 µM.
`Nc1c(Br)cc(Br)cc1/C=C(/Sc1ccc(Br)cc1)C(=O)c1ccc(Br)cc1` was tested, and the GI50 (K562) was over 100 µM and the GI50 (DU-145) was over 100 µM.
`Cc1ccc(S/C(=C/c2sccc2C)C(=O)c2ccc(Br)cc2)cc1` was tested, and the GI50 (K562) was 50 µM and the GI50 (DU-145) was 50 µM.
Work on `CN(C)c1ccc(/C=C(/SCc2ccc(Cl)cc2)C(=O)c2ccc(Br)cc2)cc1` yielded a GI50 (K562) of 1 µM and a GI50 (DU-145) of 10 µM.
In the case of `CCOc1ccc(/C=C(/Sc2ccc(C)cc2)C(=O)c2ccc(Br)cc2)cc1OC`, the GI50 (K562) is reported as 1 µM and the GI50 (DU-145) is reported as 50 µM.
`COc1cc(OC)c(/C=C(/SCc2ccc(Cl)cc2)C(=O)c2ccc(Br)cc2)c(OC)c1` was tested, and the GI50 (K562) was 10 µM and the GI50 (DU-145) was 1 µM.
Work on `COc1cc(OC)c(/C=C(\C(=O)c2ccc(Br)cc2)S(=O)(=O)c2ccc(C)cc2)c(OC)c1` yielded a GI50 (K562) of over 100 µM and a GI50 (DU-145) of over 100 µM.
In the case of `O=C(/C(=C\c1ccc(O)c([N+](=O)[O-])c1)S(=O)(=O)c1ccc(I)cc1)c1ccc(I)cc1`, the GI50 (K562) is reported as 25 µM and the GI50 (DU-145) is reported as 25 µM.
For `O=C(O)c1ccc(C(=O)/C(=C\c2ccc(Cl)c([N+](=O)[O-])c2)SCc2ccc(C(F)(F)F)cc2)cc1`, the GI50 (K562) was 1 µM and the GI50 (DU-145) was 1 µM.
In the case of `CSc1ccc(/C=C(\C(=O)c2ccc(Br)cc2)S(=O)(=O)Cc2ccc(F)cc2)cc1`, the GI50 (K562) is reported as over 100 µM and the GI50 (DU-145) is reported as 50 µM.
Work on `COc1ccc(C(=O)/C(=C\c2ccc(O)c([N+](=O)[O-])c2)SCc2ccc(Br)cc2)cc1` yielded a GI50 (K562) of 10 µM and a GI50 (DU-145) of 10 µM.
Work on `CN(C)c1ccc(/C=C(/SCc2ccccc2Cl)C(=O)c2ccc(Cl)cc2)cc1` yielded a GI50 (K562) of 50 µM and a GI50 (DU-145) of over 100 µM.
`COc1ccc(/C=C(\C(=O)c2ccc(Br)cc2)S(=O)(=O)c2ccc(Br)cc2)cc1` was tested, and the GI50 (K562) was 10 µM and the GI50 (DU-145) was 25 µM.
`Cc1ccc(S/C(=C/c2ccc(Oc3ccccc3)cc2)C(=O)c2ccc(Cl)cc2)cc1` was tested, and the GI50 (K562) was 10 µM and the GI50 (DU-145) was 10 µM.
In the case of `O=C(/C(=C\c1ccc(Cl)cc1Cl)S(=O)(=O)c1ccc(Br)cc1)c1ccc(Cl)cc1`, the GI50 (K562) is reported as 25 µM and the GI50 (DU-145) is reported as 50 µM.
In the case of `Cc1ccc(S(=O)(=O)/C(=C/c2ccc(N(C)C)cc2)C(=O)c2ccc(Cl)cc2)cc1`, the GI50 (K562) is reported as over 100 µM and the GI50 (DU-145) is reported as over 100 µM.
Compound `Cc1ccc(S/C(=C/c2c[nH]c3ccccc23)C(=O)c2ccc(Cl)cc2)cc1` has a GI50 (K562) of 1 µM and a GI50 (DU-145) of 10 µM.
Work on `COc1cc(/C=C(/Sc2ccc(Br)cc2)C(=O)c2ccc(Br)cc2)ccc1O` yielded a GI50 (K562) of 1 µM and a GI50 (DU-145) of 1 µM.
For `Cc1ccc(CS(=O)(=O)/C(=C/c2ccc(C)s2)C(=O)c2ccc(Cl)cc2)cc1`, the GI50 (K562) was 25 µM and the GI50 (DU-145) was 25 µM.
